HSF-1 act: increases HSF-1 driven luciferase reporter signal. activation, % at 9 µM. AID 504408. hit rate 1.7% among 300,000. NIH3T3-HGL HSF-1 luciferase reporter, MG132, 8 h; 100% = twice DMSO control signal;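 active means mean replicate activation of at least 50% with a set share of replicates each reaching 50%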
L major viab: inhibitors of Leishmania major promastigote growth; Leishmania major promastigotes, resazurin fluorescence viability; inhibition, % at 10 µM; hit rate 9% among 200,000; in the data active means inhibition above about 50%;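 further: promastigotes grown with compound for 44 hours at 28 °C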
HSF1 inh: HSF1 inhibition; NIH3T3-HGL HSE-luciferase, MG132-induced, luminescence 8 h; stronger effect = lower value; activity change, negative = inhibition, % at 7.5 µM (by protocol); hit rate 0.77% among 300,000; AID 2098;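 active means more than half of replicate wells show activity change below -50%, luminescence cut by over half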;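 further: luciferase reports HSF-1 transcriptional activity via heat shock element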
Hsp70 activator: switches on Hsp70 transcription. HeLa Hsp70 promoter luciferase reporter, luminescence; scaled: vehicle 0, proteasome-inhibitor control 100%. activation, % at 10 µM. hit rate 0.04% among 200,000. AID 1203;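 active means activation above the mean across all tested compounds plus 3 SD, cutoff set per campaign, cut at about 5.5% in these data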
T cruzi repl: blocks replication of Trypanosoma cruzi | T. cruzi beta-gal in NIH3T3, luminescence, 90 h | inhibition, % (concentration not given with the values) | hit rate 1.4% among 300,000 | AID 1885;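 active means mean inhibition across valid replicates above about 55%, limit read from the data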;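 further: signal also drops with host cell toxicity which is not excluded here; higher percent means less beta-gal luminescence so fewer parasites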
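Test system: β-gal T. cruzi (Tulahuen C4) inside NIH/3T3 cells / Quantity: 5,000 cells/well / Measured by: luminescence from GalScreen with 0.05% NP40, read after 60 min / Medium: DMEM plus 2% FBS / Measure: parasite load inhibition, % / Reagent: Tulahuen C4 trypomastigotes, 5000/well / Schedule: co-culture of at least 90 h after 3 h attachment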
Large screens that a line does not name were inactive. Only a selection was taken, and hits are over-represented in it overall.

Cc1cc(C(=O)CSc2nc3ccccc3[nH]2)c(C)n1Cc1ccco1	L major viab 95
COc1ccc(Nc2nnc(-c3ccc(C)cc3)c3ccccc23)cc1C(=O)N1CCCCC1	L major viab 66
COc1ccc(/C=C(/NC(=O)c2ccccc2)C(=O)N2CCCC2)cc1	none (no result: L major viab, Hsp70 activator)
CC(C)CCN1CCN(Cc2ccc(C#CCCO)cc2)CC1CCO (stereo not given)	none
N=c1c2c3c(sc2ncn1Nc1ccccc1)CCC3	none (no result: L major viab, Hsp70 activator)
CCn1c(=O)oc2cc(NC(=O)CCl)ccc21	L major viab 70
Cc1ccc(C)c(OCCCNC2CCCC2)c1C	L major viab 97
CCN(CCO)c1nc(SC)nc2c1sc1nc(-c3ccco3)c3c(c12)CCC3	HSF-1 act 58
COc1ccc(N(C(=O)c2ccccc2)S(=O)(=O)c2cccs2)cc1	none
CCNC(=O)/C=C1\NC(C)(C)Cc2c1ccc1ccccc21	L major viab 100.4
Cc1cc(=O)[nH]c(N/N=C/c2ccc(F)cc2)n1	none (no result: L major viab, Hsp70 activator)
O=C(N/N=C/c1ccc2c(c1)OCO2)c1ccc(COc2cccc3cccnc23)cc1	none
CCCCn1c(SCC(=O)Nc2cc(C(F)(F)F)ccc2Cl)nnc1C(CC)N(C)C (stereo not given)	L major viab 82
O=C(NCc1ccccn1)C1C2C=CC(C2)C1C(=O)Nc1ccc(F)cc1 (stereo not given)	L major viab 75.5
CCN(CC)C(=S)SC1CCCCN(C(=O)c2ccccc2)C1=O (stereo not given)	none (no result: L major viab, Hsp70 activator)
O=C(CN(C(=O)CNS(=O)(=O)c1ccccc1)c1ccc(F)cc1)NCc1ccco1	none (no result: L major viab, Hsp70 activator)
COc1ccccc1N(CC(=O)N1CCOCC1)S(C)(=O)=O	none (no result: L major viab, Hsp70 activator)
CCCn1c(NC(=O)c2ccc(F)cc2)nc2ccccc21	T cruzi repl 84
O=C(NCCCn1ccnc1)C(=O)NCC1OCCN1S(=O)(=O)c1ccc(Cl)cc1 (stereo not given)	none
Cc1c(Cl)cccc1NC(=S)NC1CCN(Cc2ccccc2)CC1	L major viab 86
O=C(c1sccc1-c1ccccc1)N1CCN(S(=O)(=O)c2ccccc2F)CC1	none (no result: L major viab, Hsp70 activator)
CC(=O)Nc1ccc2ccccc2c1	none
Cc1ccc(C2=C(c3ccc([N+](=O)[O-])cc3)C(=O)OC2)cc1C	none
COc1cccc(OC)c1OCC(C)CNCC1CCCO1 (stereo not given)	L major viab 84.9
O=C(Nc1ccc2c(c1)CCC2)c1cccc(OC(F)F)c1	HSF-1 act 82 (no result: L major viab, Hsp70 activator)
CCCCN(CC)Cc1ccc(CNC(=O)Nc2ccc(OCC)cc2)o1	L major viab 99.1
CCCCNC(=S)Nc1ccc2nc3n(c(=O)c2c1)CCCCC3	L major viab 51.0
NNC(=O)c1ccccc1OCc1ccccc1	none (no result: L major viab, Hsp70 activator)
O=C(Nc1ccc(Cl)cn1)c1cccc2c(Br)cccc12	none (no result: L major viab, Hsp70 activator)
Cn1c(N)c(C(=O)COC(=O)c2ccc(S(=O)(=O)N3CCCCC3)cc2)c(=O)n(C)c1=O	none
Cc1cc(=O)n2nc(N3CCC(C(=O)NCc4ccccc4F)CC3)sc2n1	none (no result: L major viab, Hsp70 activator)
CCn1c2ccccc2c2cc(NC(=O)c3cc(OC)cc(OC)c3)ccc21	none
O=C(Nc1ccccc1)N1N=C(c2cccs2)CC1c1cccs1 (stereo not given)	L major viab 89
COC(=O)/C=C1/N/C(=N\c2nc(C)cc(C)n2)N(c2ccc(Cl)cc2)C1=O	L major viab 50
CCOC(=O)CNC(=O)N1CCCC(Cc2ccccc2)(C(=O)OCC)C1 (stereo not given)	none (no result: L major viab, Hsp70 activator)
CC1(C)COCN1S(=O)(=O)c1ccc(C(=O)Nc2nnc(-c3ccc(Cl)s3)o2)cc1	L major viab 99
Cc1ccc(NC(=O)c2ccc(NS(=O)(=O)c3cccc4cccnc34)cc2)cc1	none (no result: L major viab, Hsp70 activator)
O=C(c1cccc2ccccc12)N1CCC(N2CCN(c3ccccc3)CC2)CC1	L major viab 95
Cc1cc(Cl)c2cc3ccccc3cc2n1	none (no result: L major viab, Hsp70 activator)
CC(=O)Nc1ccc(N(CC(O)Cn2c3ccccc3c3ccccc32)S(=O)(=O)c2ccc(C)cc2)cc1 (stereo not given)	L major viab 61.8
O=C(/C=C/c1ccccc1)NCCN1CCOCC1	L major viab 63
O=C(Nc1ccc(-c2nc3ccccc3o2)cc1)c1cccnc1	HSF-1 act 55
COC(CN(C(=O)CCl)C(C(=O)NC1CCCCC1)c1ccc(Cl)cc1)OC (stereo not given)	L major viab 80.6
Cc1ccccc1C(=O)N(CC(=O)Nc1sc(C)c(C)c1C(N)=O)C1CCCC1	none (no result: L major viab, Hsp70 activator)
O=C1C(Nc2ccccc2)=C/C(=N/S(=O)(=O)c2cccs2)c2ccccc21	L major viab 101, HSF1 inh -94, T cruzi repl 60
Cc1ccc2[nH]c(CN3CCN(C)C(CCO)C3)c(C)c2c1 (stereo not given)	none (no result: L major viab, Hsp70 activator)
CCOc1ccc(CNC(=O)c2ccc(Sc3ccc(Cl)cc3)c(NC(C)=O)c2)cc1	L major viab 95
Cc1[nH]nc(SCC(=O)Nc2ccc(C#N)cc2)c1[N+](=O)[O-]	none
COc1ccc(CNC(=O)Oc2ccccc2)cc1Cl	HSF-1 act 94
Cc1ccc(C)c(NC(=O)C2COc3ccccc3O2)c1 (stereo not given)	none (no result: L major viab, Hsp70 activator)
CCC(=O)N1N=C(c2ccc(NS(C)(=O)=O)cc2)CC1c1ccc(N(C)C)cc1 (stereo not given)	none
CCOC(=O)N1CCN(c2nc(C)c3c(n2)CCCC3=O)CC1	HSF1 inh -70
CC(=O)Nc1cc(C(=O)NCc2ccco2)ccc1Sc1ccc(F)cc1	none
OCC1(Cc2ccccc2)CCN(Cc2cnn(-c3ccccc3F)c2)CC1	L major viab 88
Cc1c(Cl)ccc2c(C(=O)Nc3cc(C(C)(C)C)on3)cc(-c3ccccn3)nc12	T cruzi repl 61 (no result: L major viab, Hsp70 activator)
CC(C)(C)n1nnnc1C(c1cccs1)N(Cc1ccccc1)Cc1cccnc1 (stereo not given)	L major viab 99
Nc1ccc(-c2nc3ccccc3s2)cn1	none (no result: L major viab, Hsp70 activator)
Cc1sc2ncnc(N3CCC(C(=O)Nc4nc(-c5cccs5)cs4)CC3)c2c1C	HSF1 inh -53.6, T cruzi repl 63.7 (no result: L major viab, Hsp70 activator)
C/C(=N\NC(N)=S)C12CC3CC(CC(C3)C1)C2	L major viab 101
CN(CCCCOc1ccc(F)cc1)Cc1ccccc1	none (no result: L major viab, Hsp70 activator)
Cc1cccnc1NC(=O)C(C)N1C(=O)c2ccccc2C1=O (stereo not given)	none (no result: L major viab, Hsp70 activator)
CCc1c(C)[nH]c2nc3ccccc3n2c1=O	L major viab 94
Nc1cc(-c2cccc([N+](=O)[O-])c2)[nH]n1	none
COc1ccc(CCNc2oc(Cc3cccc4ccccc34)nc2C#N)cc1OC	none
COc1cccc(C2CC(c3ccccc3Cl)Nc3ncnn32)c1 (stereo not given)	none (no result: HSF-1 act, HSF1 inh, T cruzi repl)
COc1ccc2nc(/C=N/NC(=O)[C@H](C)NC(=O)OC(C)(C)C)ccc2c1	none
COc1ccc(Cl)cc1Nc1nc2ccc(C)cc2n2cnnc12	none (no result: L major viab, Hsp70 activator)
